24 molecules from ChEMBL document CHEMBL1811777, “Rational design of potent, small, synthetic allosteric inhibitors of thrombin” (J Med Chem, 2011) can be followed below.

Calls of active or inactive are those of the source. The calls are words filed in the database; no cut-off is given here.

The target in assay [1] is T1, Prothrombin (Homo sapiens, UniProt P00734). As to the kind of experiment: Inhibition of human alpha-thrombin assessed as spectrozyme TH hydrolysis after 10 mins by spectrophotometric analysis. The essentials: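 Human α-thrombin (~5 nM initial) preincubated 10 min with inhibitor (4 μg/ml to 5 mg/ml stocks) at 25 °C. Buffer: 20 mM Tris-HCl pH 7.4, 100 mM NaCl, 2.5 mM CaCl2, 0.1% PEG 8000. Fractional residual activity fitted to logistic equation (Hill slope fixed at 1) for IC50 and efficacy ΔY.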

The subject of assay [2] is Plasma. As to the kind of experiment: Anticoagulant activity in human plasma assessed as concentration required to double the activated partial thromboplastin time. It is filed as functional.
Assay [3] has as its system Plasma. In words: Anticoagulant activity in human plasma assessed as concentration required to double the prothrombin time. It counts as functional. The essentials:
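One-stage recalcification PT on a fibrometer. 10 μL inhibitor brought to 100 μL with citrated human plasma, incubated 30 s at 37 °C, then 200 μL prewarmed thromboplastin added and clotting time recorded. Deionized water gave baseline clotting time. Duplicates; concentration doubling PT read from clotting time versus concentration.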

Assay [4] addresses T1, Prothrombin. In words: Non-competitive inhibition of human alpha-thrombin assessed as spectrozyme TH hydrolysis at 1.5 to 30 uM by Michaelis-Menten equation analysis. The method, boiled down: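 Spectrozyme TH (10 to 600 μM) hydrolysed by 5–10 nM human thrombin at fixed inhibitor levels (0–30 μM) in 20 mM Tris-HCl pH 7.4, 37 °C. Initial rate taken from linear A405 rise with under 10% substrate consumption. KM and VMAX obtained by fitting the Michaelis-Menten equation.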

For `COc1cc2oc(C)c(C(=O)N3CCOCC3)c2cc1OS(=O)(=O)O`, the IC50 on Prothrombin [1] (read-out: IC50) is > 2000 µM. The same measure, in the same setting: then `COC(=O)c1c(C)oc2cc(OC)c(OS(=O)(=O)O)cc12`, with > 3000 µM. For `COc1cc2oc(C)c(C(=O)O)c2cc1OCc1oc2cc(OC)c(OS(=O)(=O)[O-])cc2c1C(=O)O.[Na+]`, the IC50 on Prothrombin [1] (read-out: IC50) worked out at 374 µM. Besides, the 2aPTT in the assay with Plasma [2] is >1000 µM. With `CCOC(=O)c1c(CN2CCOCC2)oc2cc(OC)c(OS(=O)(=O)O)cc12`, the IC50 on Prothrombin [1] (read-out: IC50) was > 7000 µM. Same read-out and setting: then `C=CCOC(=O)c1c(C)oc2cc(OC)c(OS(=O)(=O)O)cc12`, with > 3000 µM; and `CCOC(=O)c1c(C)oc2cc(OC(=O)N3CCOCC3)c(OS(=O)(=O)O)cc12`, with > 25000 µM. Turning to `CCOC(=O)c1c(C)oc2cc(OC(C)C)c(OCc3oc4cc(OC(C)C)c(OS(=O)(=O)O)cc4c3C(=O)OCC)cc12`, at Prothrombin [1] (read-out: IC50), the IC50 turned out to be 30 µM. With `CCOC(=O)c1c(COc2cc3c(C(=O)OCC)c(CN4CCOCC4)oc3cc2OC)oc2cc(OC)c(OS(=O)(=O)O)cc12`, the IC50 at Prothrombin [1] (read-out: IC50) and at Prothrombin [1] (read-out: pIC50 (converted)) was 129 µM throughout. Consider `CCOC(=O)c1c(C)oc2cc(OCc3oc4cc(OC)c(OS(=O)(=O)O)cc4c3C(=O)OCC)c(OS(=O)(=O)O)cc12`, for which the IC50 on Prothrombin [1] (read-out: IC50) was 764 µM; on Prothrombin [1] (read-out: pIC50 (converted)), 759 µM. Consider `COC(=O)c1c(C)oc2cc(OC)c(OCc3oc4cc(OC)c(OS(=O)(=O)[O-])cc4c3C(=O)OC)cc12.[Na+]`, for which the IC50 on Prothrombin [1] (read-out: IC50) was 37 µM; at Prothrombin [1] (read-out: pIC50 (converted)), 37.2 µM. Besides, the 2aPTT with Plasma [2] is >1000 µM. In addition, the 2PT in the assay with Plasma [3] was determined as 850 µM. Regarding `COCCOC(=O)c1c(C)oc2cc(OC)c(OCc3oc4cc(OC)c(OS(=O)(=O)[O-])cc4c3C(=O)OCCOC)cc12.[Na+]`, the IC50 at Prothrombin [1] (read-out: IC50) was 375 µM. Also, the 2aPTT in the assay with Plasma [2] was >1000 µM. With `COc1cc2oc(C)c(C(=O)OC(C)(C)C)c2cc1OS(=O)(=O)[O-].[Na+]`, the IC50 at Prothrombin [1] (read-out: IC50) was > 3000 µM. Besides, the 2aPTT in the assay on Plasma [2] is >2000 µM.

Regarding `COCCOC(=O)c1c(C)oc2cc(OC)c(OS(=O)(=O)O)cc12`, the IC50 on Prothrombin [1] (read-out: IC50) is > 2000 µM.

`CCOC(=O)c1c(C)oc2cc(OC(=O)c3ccc(OC)cc3)c(OS(=O)(=O)[O-])cc12.[Na+]`: on Prothrombin [1] (read-out: IC50), the IC50 worked out at 520 µM. For the same molecule, in the assay with Plasma [2], the 2aPTT turned out to be 1250 µM. For the same molecule, in the assay on Plasma [3], the 2PT came out at 1200 µM. Take `CCOC(=O)c1c(C)oc2cc(OC)c(OCc3oc4cc(OC)c(OS(=O)(=O)[O-])cc4c3C(=O)OCC)cc12.[Na+]`: on Prothrombin [1] (read-out: IC50), the IC50 stood at 60 µM. Also, the 2aPTT in the assay on Plasma [2] stood at 740 µM. Also, the 2PT in the assay with Plasma [3] was found to be 2100 µM. In addition, the inhibition entry at Prothrombin [4] is “Active”. As to `CCOC(=O)c1c(C)oc2cc(OCC)c(OCc3oc4cc(OCC)c(OS(=O)(=O)[O-])cc4c3C(=O)OCC)cc12.[Na+]`, the IC50 at Prothrombin [1] (read-out: IC50) is 121 µM. In the assay with Plasma [2], the 2aPTT is 530 µM. Take `COc1cc2oc(C)c(C(=O)OC(C)(C)C)c2cc1OCc1oc2cc(OC)c(OS(=O)(=O)[O-])cc2c1C(=O)OC(C)(C)C.[Na+]`: the IC50 at Prothrombin [1] (read-out: IC50) is 7.3 µM; at Prothrombin [1] (read-out: pIC50 (converted)), 7.24 µM. The 2aPTT in the assay with Plasma [2] worked out at 355 µM.

As to `CCOC(=O)c1c(C)oc2cc(OC)c(OCc3oc4cc(OS(=O)(=O)O)c(OS(=O)(=O)O)cc4c3C(=O)OCC)cc12`, the figures for the IC50 on Prothrombin [1] (read-out: IC50) and on Prothrombin [1] (read-out: pIC50 (converted)) were 365 µM and 363 µM, respectively.

`CCOC(=O)c1c(C)oc2cc(OC)c(OS(=O)(=O)O)cc12`: the IC50 on Prothrombin [1] (read-out: IC50) was > 2500 µM. With `CCOC(=O)c1c(C)oc2cc(OC(C)C)c(OS(=O)(=O)O)cc12`, at Prothrombin [1] (read-out: IC50), the IC50 came to 13700 µM. Regarding `CCOC(=O)c1c(C)oc2cc(OCC)c(OS(=O)(=O)O)cc12`, the IC50 at Prothrombin [1] (read-out: IC50) was 20600 µM; at Prothrombin [1] (read-out: pIC50 (converted)), 20000 µM. As to `CCOC(=O)c1c(C)oc2cc(OCOC)c(OS(=O)(=O)[O-])cc12.[Na+]`, at Prothrombin [1] (read-out: IC50), the IC50 is > 16000 µM. Moreover, the 2aPTT with Plasma [2] was >1200 µM. Consider `COc1cc2oc(C)c(C(=O)N3CCCCC3)c2cc1OS(=O)(=O)O`, for which the IC50 at Prothrombin [1] (read-out: IC50) is > 2000 µM.

Take `COc1cc2oc(C)c(C(=O)N3CCOCC3)c2cc1OCc1oc2cc(OC)c(OS(=O)(=O)[O-])cc2c1C(=O)N1CCOCC1.[Na+]`: the IC50 on Prothrombin [1] (read-out: IC50) was > 7100 µM. Moreover, the 2aPTT in the assay with Plasma [2] is >1000 µM.
